# Test results taken from ChEMBL document CHEMBL1144121, “Umbelliferone analogues and their potential to inhibit Benzo(a)pyrene- and hydrogen peroxide-induced mutations” (J Nat Prod, 1999).
# Columns and labels:
# Salmonella typhimurium [1] = test: Antimutagenic activity in Salmonella Typhimurium TA100 assessed as protection against benzo[a]pyrene-induced mutation at 32 ug/plate after 2 days by modified Ames test; type: functional, Salmonella enterica subsp. enterica serovar Typhimurium; details: at 32 µg/plate
# Salmonella typhimurium [2] = test: Antimutagenic activity in Salmonella Typhimurium TA102 assessed as protection against hydrogen peroxide-induced mutation at 1 ug/plate after 2 days by modified Ames test; type: functional, Salmonella enterica subsp. enterica serovar Typhimurium
# Procedure, shortened: (§1)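 S. typhimurium TA102 grown 15 h at 37 °C in Oxoid Nutrient Broth No. 2 with shaking to about (1-2) × 10^8 cells/mL. Culture in histidine/biotin-supplemented top agar with 100 μg hydrogen peroxide and test compound. Plated on Vogel-Bonner E medium, 37 °C for 2 days. His+ revertants scored on 3 plates, averaged, and % protection taken relative to mutagen-induced revertants minus spontaneous revertants.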
# Salmonella typhimurium [3] = test: Antimutagenic activity in Salmonella Typhimurium TA102 assessed as protection against hydrogen peroxide-induced mutation at 2 ug/plate after 2 days by modified Ames test; type: functional, Salmonella enterica subsp. enterica serovar Typhimurium; procedure, shortened: as §1
# Salmonella typhimurium [4] = test: Antimutagenic activity in Salmonella Typhimurium TA100 assessed as protection against benzo[a]pyrene-induced mutation at 2 ug/plate after 2 days by modified Ames test; type: functional, Salmonella enterica subsp. enterica serovar Typhimurium
# Procedure, shortened: as §1, with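 “TA100” for “TA102”, “5” for “100”, “benzo(a)pyrene plus 50 μL S9” for “hydrogen peroxide”, “mutagen” for “mutagen-induced revertants”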
# Salmonella typhimurium [5] = test: Antimutagenic activity in Salmonella Typhimurium TA100 assessed as protection against benzo[a]pyrene-induced mutation at 8 ug/plate after 2 days by modified Ames test; type: functional, Salmonella enterica subsp. enterica serovar Typhimurium; details: at 8 µg/plate
# Salmonella typhimurium [6] = test: Antimutagenic activity in Salmonella Typhimurium TA100 assessed as protection against benzo[a]pyrene-induced mutation at 4 ug/plate after 2 days by modified Ames test; type: functional, Salmonella enterica subsp. enterica serovar Typhimurium
# Procedure, shortened: as §1, with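 “TA100” for “TA102”, “5” for “100”, “benzo(a)pyrene plus 50 μL S9” for “hydrogen peroxide”, “mutagen” for “mutagen-induced revertants”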
# Salmonella typhimurium [7] = test: Antimutagenic activity in Salmonella Typhimurium TA102 assessed as protection against hydrogen peroxide-induced mutation at 4 ug/plate after 2 days by modified Ames test; type: functional, Salmonella enterica subsp. enterica serovar Typhimurium; details: at 4 µg/plate
# Salmonella typhimurium [8] = test: Antimutagenic activity in Salmonella Typhimurium TA100 assessed as protection against benzo[a]pyrene-induced mutation at 16 ug/plate after 2 days by modified Ames test; type: functional, Salmonella enterica subsp. enterica serovar Typhimurium; details: at 16 µg/plate
# Salmonella typhimurium [9] = test: Antimutagenic activity in Salmonella Typhimurium TA102 assessed as protection against hydrogen peroxide-induced mutation at 8 ug/plate after 2 days by modified Ames test; type: functional, Salmonella enterica subsp. enterica serovar Typhimurium; details: at 8 µg/plate
# [10] = Cytotoxicity against Salmonella Typhimurium TA100 assessed as maximum non-toxic concentrations after 15 hrs by ELISA; details: salmonella enterica subsp. enterica serovar typhimurium, Salmonella Typhimurium TA100 bacteria
smiles,measurement,setting,value
CC1=CC[C@@H](O)C(C)(C)[C@H]1CC/C(C)=C/COc1ccc2ccc(=O)oc2c1,Activity,Salmonella typhimurium [1],45%
C#CC(C)(C)Oc1ccc2ccc(=O)oc2c1,Activity,Salmonella typhimurium [2],0%
same,Activity,Salmonella typhimurium [3],0%
same,Activity,Salmonella typhimurium [4],10%
same,Activity,Salmonella typhimurium [5],25%
same,Activity,Salmonella typhimurium [6],15%
same,Activity,Salmonella typhimurium [7],11%
CC(C)=CCOc1ccc2ccc(=O)oc2c1 [7-PRENYLOXYCOUMARIN],Activity,Salmonella typhimurium [2],9%
same,Activity,Salmonella typhimurium [3],14%
same,Activity,Salmonella typhimurium [4],19%
same,Activity,Salmonella typhimurium [5],36%
same,Activity,Salmonella typhimurium [6],29%
same,Activity,Salmonella typhimurium [7],17%
COc1ccc2ccc(=O)oc2c1 [HERNIARIN],Activity,Salmonella typhimurium [2],0%
same,Activity,Salmonella typhimurium [3],10%
same,Activity,Salmonella typhimurium [4],21%
same,Activity,Salmonella typhimurium [5],36%
same,Activity,Salmonella typhimurium [6],28%
same,Activity,Salmonella typhimurium [7],11%
CC1(C)C=Cc2c(ccc3ccc(=O)oc23)O1 [SESALIN],Activity,Salmonella typhimurium [8],20%
same,Activity,Salmonella typhimurium [9],22%
same,Activity,Salmonella typhimurium [3],0%
same,Activity,Salmonella typhimurium [5],8%
same,Activity,Salmonella typhimurium [6],1%
same,Activity,Salmonella typhimurium [7],8%
O=c1ccc2ccc(OCC3CCCCC3)cc2o1 [UMBELLIFERONECYCLOHEXYLMETHYL ETHER],Activity,Salmonella typhimurium [8],54%
same,Activity,Salmonella typhimurium [9],39%
same,Activity,Salmonella typhimurium [3],0%
same,MNTC at 15 h,[10],16 µg/mL
same,Activity,Salmonella typhimurium [5],44%
same,Activity,Salmonella typhimurium [6],33%
same,Activity,Salmonella typhimurium [7],5%
O=c1ccc2ccc(O)cc2o1 [UMBELLIFERONE],Activity,Salmonella typhimurium [8],39%
same,Activity,Salmonella typhimurium [9],28%
same,Activity,Salmonella typhimurium [3],7%
same,Activity,Salmonella typhimurium [5],22%
same,Activity,Salmonella typhimurium [6],10%
same,Activity,Salmonella typhimurium [7],13%
